In ChEMBL document CHEMBL1926551, “Design, synthesis and in vitro evaluation of novel chroman-4-one, chroman, and 2H-chromene derivatives as human rhinovirus capsid-binding inhibitors” (Bioorg Med Chem, 2011):
The source made the active and inactive calls. No cut-off for these calls is given here.

Experiments:
[1] = Cytotoxicity against human HeLa cells after 3 days by microscopic analysis; assay type: cell-based; settings: read-out: MNCC
How it was run: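 HeLa cells exposed to twofold compound dilutions for 3 days at 37 °C and morphology scored microscopically on day 3. The MNTC is the highest concentration leaving morphology and viability unchanged in 100% of cells.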

[2] = Cytotoxicity against human HeLa cells after 3 days by XTT based ELISA reader; assay type: cell-based; settings: read-out: TC50
How it was run: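 HeLa cells seeded at 2 × 10^3 cells/well in growth medium (MEM, 8% FCS) with twofold compound dilutions from the maximum soluble concentration, triplicate wells. Matched ethanol controls were run. Plates were held 3 days at 37 °C, 5% CO2, then XTT was added (final 0.15 mg/mL) for 4 h.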

rhinovirus A1B [3] = assay: Antiviral activity against Human rhinovirus 1B infected in human HeLa cells assessed as inhibition of virus induced-plaque formation after 3 days by neutral red-based plaque reduction assay; assay type: functional, organism-based; settings: Rhinovirus A, 72 h
How it was run: (§1)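 HeLa (Ohio) monolayers infected with virus giving about 100 plaques/well and adsorbed 1 h at 33 °C. The inoculum was removed and cells were overlaid with plaque medium ± fourfold compound dilutions, starting from the maximum non-cytotoxic concentration (MNTC). After 3 days at 33 °C, cells were stained with neutral red (0.2 mg/mL in PBS, pH 7.4) and plaques counted, triplicate wells.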

[4] = Therapeutic index, ratio of TC50 for human HeLa cells to IC50 for Human rhinovirus 1B infected in human HeLa cells; assay type: cell-based; settings: read-out: TI
How it was run: (§2)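 Therapeutic index calculated as HeLa TC50 (XTT, 3 days) divided by the plaque-reduction IC50 for the respective serotype.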

rhinovirus B14 [5] = assay: Antiviral activity against Human rhinovirus 14 infected in human HeLa cells assessed as inhibition of virus induced-plaque formation after 3 days by neutral red-based plaque reduction assay; assay type: functional, organism-based; settings: Rhinovirus B, 72 h
How it was run: as §1, with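 “wells. IC50 came from % plaque reduction vs log dose; where 50% was not reached, % inhibition at the MNTC was reported.” for “wells.”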

[6] = Therapeutic index, ratio of TC50 for human HeLa cells to IC50 for Human rhinovirus 14 infected in human HeLa cells; assay type: cell-based; settings: read-out: TI; how it was run: as §2
rhinovirus B14 [7] = assay: Antiviral activity against Human rhinovirus 14 infected in human HeLa cells assessed as inhibition of virus induced-plaque formation at 25 uM after 3 days by neutral red-based plaque reduction assay; assay type: functional; settings: Rhinovirus B, 72 h; how it was run: as §1
[8] = Ratio of IC50 for Human rhinovirus 1B to IC50 for Human rhinovirus 14; assay type: functional
rhinovirus B14 [9] = assay: Antiviral activity against Human rhinovirus 14 infected in human HeLa cells assessed as inhibition of virus induced-plaque formation at 12.5 uM after 3 days by neutral red-based plaque reduction assay; assay type: functional; settings: Rhinovirus B, 72 h
How it was run: as §1, with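 “wells. IC50 came from % plaque reduction vs log dose; where 50% was not reached, % inhibition at the MNTC was reported.” for “wells.”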

rhinovirus A1B [10] = assay: Antiviral activity against Human rhinovirus 1B assessed as reduction in infectivity titers at 42 uM after 1 hr using HeLa cell monolayers by plaque assay (reference value: 5.33 * 10^6 PFU/mL); assay type: functional
How it was run: (§3)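 HRV 1B suspension at high titre incubated ± 42 µM compound for 1 h at 33 °C. It was then serially diluted 10-fold to reach non-inhibitory free compound levels, and infectivity was titrated by plaque assay on HeLa monolayers.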

rhinovirus A1B [11] = assay: Antiviral activity against Human rhinovirus 1B in human HeLa cell monolayers assessed as reduction of viral infectivity at 42 uM at pH 5 pre-treated for 1 hr before mild acid treatment measured after 30 mins by plaque assay (reference value: 3.8 log PFU/mL); assay type: functional
rhinovirus A1B [12] = assay: Antiviral activity against Human rhinovirus 1B in human HeLa cell monolayers assessed as reduction of viral infectivity at 42 uM at 56 degC pre-treated for 1 hr before thermal treatment measured after 20 mins by plaque assay (reference value: 2.9 log PFU/mL); assay type: functional
rhinovirus A1B [13] = assay: Antiviral activity against Human rhinovirus 1B infected in human HeLa cells assessed as reduction of viral yield at 42 uM treated together with viral inoculum after 10 hrs by neutral red-based plaque reduction assay; assay type: functional; settings: Rhinovirus A
How it was run: (§4)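 One-step growth: confluent HeLa monolayers infected with HRV 1B at MOI 5. Virus bound 1 h at 4 °C, then washed thrice with cold PBS; cultures were incubated at 33 °C to 10 h p.i. 42 µM compound was present either during binding only or throughout binding plus replication. Cultures were freeze-thawed three times, clarified, and yield titrated by plaque assay on HeLa.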

rhinovirus A1B [14] = assay: Antiviral activity against Human rhinovirus 1B infected in human HeLa cells assessed as reduction of viral yield at 42 uM at 4 degC treated immediately after viral adsorption after 1 hr by neutral red-based plaque reduction assay; assay type: functional, organism-based
rhinovirus A1B [15] = assay: Antiviral activity against Human rhinovirus 1B infected in human HeLa cells assessed as reduction of viral yield at 42 uM treated 15 mins after viral adsorption measured after 10 hrs by neutral red-based plaque reduction assay; assay type: functional; settings: Rhinovirus A
rhinovirus A1B [16] = assay: Antiviral activity against Human rhinovirus 1B infected in human HeLa cells assessed as reduction of viral yield at 42 uM treated 30 mins after viral adsorption measured after 10 hrs by neutral red-based plaque reduction assay; assay type: functional; settings: Rhinovirus A
rhinovirus A1B [17] = assay: Antiviral activity against Human rhinovirus 1B infected in human HeLa cells assessed as reduction of viral yield at 42 uM treated 45 mins after viral adsorption measured after 10 hrs by neutral red-based plaque reduction assay; assay type: functional; settings: Rhinovirus A
rhinovirus A1B [18] = assay: Antiviral activity against Human rhinovirus 1B infected in human HeLa cells assessed as reduction of viral yield at 42 uM treated 60 mins after viral adsorption measured after 10 hrs by neutral red-based plaque reduction assay; assay type: functional; settings: Rhinovirus A
rhinovirus A1B [19] = assay: Antiviral activity against Human rhinovirus 1B infected in human HeLa cells assessed as reduction of viral yield at 42 uM treated 2 hrs after viral adsorption measured after 10 hrs by neutral red-based plaque reduction assay; assay type: functional; settings: Rhinovirus A
rhinovirus A1B [20] = assay: Antiviral activity against Human rhinovirus 1B infected in human HeLa cells assessed as reduction of viral yield at 42 uM treated 4 hrs after viral adsorption measured after 10 hrs by neutral red-based plaque reduction assay; assay type: functional; settings: Rhinovirus A
rhinovirus A1B [21] = assay: Antiviral activity against Human rhinovirus 1B infected in human HeLa cells assessed as reduction of viral yield at 42 uM treated 6 hrs after viral adsorption measured after 10 hrs by neutral red-based plaque reduction assay; assay type: functional; settings: Rhinovirus A
rhinovirus A1B [22] = assay: Antiviral activity against Human rhinovirus 1B infected in human HeLa cells assessed as reduction of viral yield at 42 uM treated before viral adsorption measured after 10 hrs by neutral red-based plaque reduction assay; assay type: functional; settings: Rhinovirus A
rhinovirus A1B [23] = assay: Antiviral activity against Human rhinovirus 1B infected in human HeLa cells assessed as reduction of viral yield at 42 uM treated during viral adsorption measured after 10 hrs by neutral red-based plaque reduction assay; assay type: functional; settings: Rhinovirus A; how it was run: as §4
rhinovirus A1B [24] = assay: Antiviral activity against Human rhinovirus 1B infected in human HeLa cells assessed as reduction of viral yield at 42 uM treated at the end of viral adsorption followed by washout after 30 mins to 1 hr measured after 10 hrs by neutral red-based plaque reduction assay; assay type: functional; settings: Rhinovirus A
rhinovirus A1B [25] = assay: Antiviral activity against Human rhinovirus 1B infected in human HeLa cells assessed as reduction of viral yield at 42 uM treated at the end of viral adsorption measured after 10 hrs by neutral red-based plaque reduction assay; assay type: functional, organism-based; settings: TDE = time-dependent effect
rhinovirus A1B [26] = assay: Antiviral activity against Human rhinovirus 1B infected in human HeLa cells assessed as reduction of viral yield at 42 uM treated at the end of viral adsorption followed by washout after 6 hrs measured after 10 hrs by neutral red-based plaque reduction assay; assay type: functional; settings: Rhinovirus A
rhinovirus A1B [27] = assay: Antiviral activity against Human rhinovirus 1B infected in human HeLa cells measured after dilution; assay type: functional, organism-based; how it was run: as §3

Clc1ccc(/C=C/C=C2\COc3ccccc3C2)cc1
MNTC at 72 h [1]: 25 µM | CC50 at 72 h [2]: 50 µM | IC50 (rhinovirus A1B [3]): 1.39 µM | selectivity ratio [4]: 36 | IC50 (rhinovirus B14 [5]): 6.02 µM | selectivity ratio [6]: 8.31

C(/C=C/c1ccccc1)=C1/COc2ccccc2C1
MNTC at 72 h [1]: 50 µM | CC50 at 72 h [2]: 100 µM | IC50 (rhinovirus A1B [3]): 0.99 µM | selectivity ratio [4]: 101 | IC50 (rhinovirus B14 [5]): 47.6 µM | selectivity ratio [6]: 2.1

Clc1ccc2c(c1)C/C(=C/C=C/c1ccccc1)CO2
MNTC at 72 h [1]: 25 µM | CC50 at 72 h [2]: 50 µM | IC50 (rhinovirus A1B [3]): 2.79 µM | selectivity ratio [4]: 17.9 | inhibition at 25 µM (rhinovirus B14 [7]): 30.3%

Fc1ccc2c(c1)C/C(=C/C=C/c1ccccc1)CO2
MNTC at 72 h [1]: 50 µM | CC50 at 72 h [2]: 75 µM | IC50 (rhinovirus A1B [3]): 5.57 µM | selectivity ratio [4]: 13.5 | IC50 (rhinovirus B14 [5]): 36.5 µM | selectivity ratio [6]: 2.05

O=C1/C(=C/C#Cc2ccccc2)COc2ccccc21
MNTC at 72 h [1]: 25 µM | CC50 at 72 h [2]: 50 µM | IC50 (rhinovirus A1B [3]): 9.3 µM | selectivity ratio [4]: 5.38 | IC50 (rhinovirus B14 [5]): 20 µM | selectivity ratio [6]: 2.5

O=C1/C(=C/C=C/c2ccc(Cl)cc2)COc2ccccc21
MNTC at 72 h [1]: 25 µM | CC50 at 72 h [2]: 50 µM | IC50 (rhinovirus A1B [3]): 2.54 µM | selectivity ratio [4]: 19.7 | inhibition at 25 µM (rhinovirus B14 [7]): 17.1%

O=C1/C(=C/C=C/c2ccc(Cl)cc2)COc2ccc(Cl)cc21
MNTC at 72 h [1]: 12.5 µM | CC50 at 72 h [2]: 25 µM | IC50 (rhinovirus A1B [3]): 3.35 µM | selectivity ratio [4]: 7.46 | IC50 (rhinovirus B14 [5]): 1.42 µM | selectivity ratio [6]: 17.6 | Ratio IC50 [8]: 2

O=C1/C(=C/C=C/c2ccccc2)COc2ccccc21
MNTC at 72 h [1]: 12.5 µM | CC50 at 72 h [2]: 25 µM | IC50 (rhinovirus A1B [3]): 0.85 µM | selectivity ratio [4]: 29.4 | inhibition at 12.5 µM (rhinovirus B14 [9]): 7.2%

Clc1ccc(C/C=C/C2=Cc3ccccc3OC2)cc1
MNTC at 72 h [1]: 50 µM | CC50 at 72 h [2]: 100 µM | IC50 (rhinovirus A1B [3]): 3.61 µM | selectivity ratio [4]: 27.7 | IC50 (rhinovirus B14 [5]): 45.1 µM | selectivity ratio [6]: 2.22

O=C1/C(=C/C=C/c2ccccc2)COc2ccc(Cl)cc21
MNTC at 72 h [1]: 25 µM | CC50 at 72 h [2]: 50 µM | IC50 (rhinovirus A1B [3]): 0.99 µM | selectivity ratio [4]: 50.5 | inhibition at 25 µM (rhinovirus B14 [7]): 48.6%

Clc1ccc(C/C=C/C2=Cc3cc(Cl)ccc3OC2)cc1
MNTC at 72 h [1]: 25 µM | CC50 at 72 h [2]: 100 µM | IC50 (rhinovirus A1B [3]): 9.73 µM | selectivity ratio [4]: 10.3 | inhibition at 25 µM (rhinovirus B14 [7]): 27%

C1=C(/C=C/Cc2ccccc2)COc2ccccc21
MNTC at 72 h [1]: 50 µM | CC50 at 72 h [2]: 75 µM | IC50 (rhinovirus A1B [3]): 13.6 µM | selectivity ratio [4]: 5.52 | IC50 (rhinovirus B14 [5]): 11.1 µM | selectivity ratio [6]: 6.76

O=C1/C(=C/C=C/c2ccccc2)COc2ccc(F)cc21
MNTC at 72 h [1]: 25 µM | CC50 at 72 h [2]: 50 µM | IC50 (rhinovirus A1B [3]): 4.98 µM | selectivity ratio [4]: 10 | IC50 (rhinovirus B14 [5]): 17 µM | selectivity ratio [6]: 2.94

Clc1ccc2c(c1)C=C(/C=C/Cc1ccccc1)CO2
MNTC at 72 h [1]: 12.5 µM | CC50 at 72 h [2]: 25 µM | IC50 (rhinovirus A1B [3]): 0.42 µM | selectivity ratio [4]: 59.5 | inhibition at 12.5 µM (rhinovirus B14 [9]): 23% | PFU/ml (rhinovirus A1B [10]): 5110000 | log10PFU/ml (rhinovirus A1B [11]): 2.8 | log10PFU/ml (rhinovirus A1B [12]): 1.8 | inhibition at 42 µM (rhinovirus A1B [13]): 88.5% | inhibition (rhinovirus A1B [14]): Active | inhibition at 42 µM (rhinovirus A1B [15]): > 80% | inhibition at 42 µM (rhinovirus A1B [16]): > 80% | inhibition at 42 µM (rhinovirus A1B [17]): > 80% | inhibition at 42 µM (rhinovirus A1B [18]): > 80% | inhibition at 42 µM (rhinovirus A1B [19]): 31% | inhibition at 42 µM (rhinovirus A1B [20]): 12% | inhibition at 42 µM (rhinovirus A1B [21]): 1% | inhibition at 42 µM (rhinovirus A1B [22]): 6% | inhibition at 42 µM (rhinovirus A1B [23]): 16% | inhibition at 42 µM (rhinovirus A1B [24]): 35% | inhibition (rhinovirus A1B [25]): tde | inhibition at 42 µM (rhinovirus A1B [26]): 93% | Activity (rhinovirus A1B [27]): inactive

O=C1/C(=C/C#Cc2ccccc2)COc2ccc(Cl)cc21
MNTC at 72 h [1]: 50 µM | CC50 at 72 h [2]: 75 µM | IC50 (rhinovirus A1B [3]): 7.89 µM | selectivity ratio [4]: 9.51 | IC50 (rhinovirus B14 [5]): 30.4 µM | selectivity ratio [6]: 2.47

Clc1ccc(/C=C/C=C2\COc3ccc(Cl)cc3C2)cc1
MNTC at 72 h [1]: 12.5 µM | CC50 at 72 h [2]: 25 µM | IC50 (rhinovirus A1B [3]): 11.5 µM | selectivity ratio [4]: 2.18 | IC50 (rhinovirus B14 [5]): 8.27 µM | selectivity ratio [6]: 3.02
